Test results as given in ChEMBL document CHEMBL3352401, “Synthesis and antiviral activity of new phenylimidazopyridines and N-benzylidenequinolinamines derived by molecular simplification of phenylimidazo[4,5-g]quinolines” (Eur J Med Chem, 2014).

What was measured:
[1] = Antiviral activity against Bovine viral diarrhea virus 1-NADL ATCC VR-534 infected in MDBK cells assessed as protection from virus-induced cytopathogenicity after 3 to 4 days by MTT method; format: functional, cell-based; settings: Bovine viral diarrhea virus isolates and strains, ATCC VR-534, MDBK
In short: (§1)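 Confluent monolayers grown overnight (BHK-21 at 5×10⁴ cells/well for YFV and Reo-1; MDBK at 3×10⁴ cells/well for BVDV). Infection at m.o.i. 0.01 for 2 h in maintenance MEM-Earle with 0.5% inactivated FBS, then serial compound dilutions added. Viability read by MTT after 3–4 days at 37 °C. EC50 taken from linear regression against untreated controls.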

[2] = Cytotoxicity against mock-infected bovine MDBK cells assessed as reduction in proliferation after 72 hrs by MTT method; format: cell-based, Bos taurus; settings: cattle
In short: (§2)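 MDBK and BHK cells seeded at 6 × 10⁵ and 1 × 10⁶ cells/mL respectively. Medium was MEM-Earle with L-glutamine, 1 mM pyruvate and kanamycin, plus 10% horse serum (MDBK) or 10% FBS (BHK). Cells exposed to serial compound dilutions at 37 °C, 5% CO₂; MTT viability read at 72 h. CC50 by linear regression versus untreated controls.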

[3] = Antiviral activity against Human respiratory syncytial virus A2 ATCC VR-1540 infected in Vero 76 cells after 5 days by plaque reduction assays; format: functional, cell-based; settings: ATCC VR-1540, Vero 76, 120 h
[4] = Antiviral activity against Vaccinia virus Lister ATCC VR-1549 infected in Vero 76 cells after 3 days by plaque reduction assays; format: functional, cell-based; settings: ATCC VR-1549, Vero 76, 72 h
[5] = Antiviral activity against Simian virus 12 3651 (ATCC VR- 214) infected in BHK21 cells assessed as protection from virus-induced cytopathogenicity after 3 to 4 days by MTT method; format: functional, cell-based; settings: BHK-21; in short: as §1
[6] = tested on: Vesicular stomatitis Indiana virus; test: Antiviral activity against Vesicular stomatitis Indiana virus ATCC VR 158 infected in Vero 76 cells after 2 days by plaque reduction assays; format: functional, organism-based; settings: ATCC VR 158, Vero 76, 48 h
[7] = Cytotoxicity against mock-infected human MT4 cells assessed as reduction in proliferation after 96 hrs by MTT method; format: cell-based
In short: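 Exponentially growing MT-4 cells seeded at 1 × 10⁵ cells/mL in RPMI-1640 with 10% FBS, penicillin and streptomycin. Held 96 h at 37 °C, 5% CO₂ with or without serial compound dilutions; viability by MTT. Compounds dissolved in DMSO at 100 mM stock, then diluted in medium. CC50 by linear regression.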

[8] = tested on: Coxsackievirus B5; test: Antiviral activity against Coxsackievirus B5 Faulkner (ATCC VR-185) infected in Vero 76 cells after 3 days by plaque reduction assays; format: functional, organism-based; settings: Enterovirus B, Vero 76, 72 h
[9] = Ratio of Cidofovir EC50 to compound EC50 for Vaccinia virus Lister ATCC VR-1549 infected in Vero 76 cells after 3 days by plaque reduction assays; format: functional
[10] = Half life in plasma (unknown origin); format: ADME, cell-free; settings: unidentified
In short: (§3)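 Compound kept at 37 °C in pH 7.4 phosphate buffer (chemical) or plasma (enzymatic), sampled hourly. Plasma aliquots extracted with acetonitrile (1:2) and centrifuged 1000 g for 10 min. Supernatant or buffer analysed by reversed-phase HPLC, methanol/water 80:20, detection at 250 nm. Pseudo-first-order t½ taken from the slope of log remaining compound versus time.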

[11] = Cytotoxicity against mock-infected African green monkey Vero 76 cells assessed as reduction in proliferation after 48 to 96 hrs by MTT method; format: cell-based; settings: chlorocebus sabaeus, Vero 76 cells (mock-infected)
In short: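 Vero-76 cells seeded at 4 × 10⁵ cells/mL in D-MEM with L-glutamine, kanamycin and 10% FBS. Incubated at 37 °C, 5% CO₂, with or without serial dilutions of compound; viability read by MTT after 48–96 h. Run in parallel with antiviral assays. CC50 obtained by linear regression of % of untreated control.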

[12] = tested on: Human alphaherpesvirus 1; test: Antiviral activity against Human herpesvirus 1 strain KOS ATCC VR- 1493 infected in Vero 76 cells after 3 days by plaque reduction assays; format: functional, organism-based; settings: Human alphaherpesvirus 1, KOS ATCC VR1493, Vero 76, 72 h
[13] = Half life in pH 7.4 buffered solution; format: physicochemical; in short: as §3
[14] = Cytotoxicity against mock-infected hamster BHK21 cells assessed as reduction in proliferation after 72 hrs by MTT method; format: cell-based, Mesocricetus auratus, BHK-21; in short: as §2
[15] = tested on: Human poliovirus 1 strain Sabin; test: Antiviral activity against Poliovirus 1 strain Sabin ATCC VR-1562 infected in Vero 76 cells after 2 days by plaque reduction assays; format: functional, organism-based; settings: Enterovirus C, ATCC VR-1562, Vero 76, 48 h
[16] = tested on: Yellow fever virus; test: Antiviral activity against Yellow fever virus 17D Stamaril Pasteur J07B01 infected in BHK21 cells assessed as protection from virus-induced cytopathogenicity after 3 to 4 days by MTT method; format: functional, cell-based; settings: Stamaril Pasteur J07B01, BHK-21; in short: as §1
[17] = tested on: Human immunodeficiency virus 1; test: Antiviral activity against HIV-13B infected in MT4 cells assessed as protection from virus-induced cytopathogenicity after 4 days by MTT method; format: functional, organism-based; settings: Human immunodeficiency virus 1, 3B, MT4, 96 h
In short: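 HIV-1 IIIB, taken from persistently infected H9/IIIB supernatant. MT-4 cells (1×10⁴/well) in RPMI with serial compound dilutions, infected with 100 CCID50 (m.o.i. 0.01). Viability by MTT after 4 days at 37 °C. EC50 = 50% protection from cytopathogenicity, by linear regression against untreated controls. Compounds kept as 100 mM DMSO stocks, diluted in medium.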

Compound | EC50 [1] | CC50 at 72 h [2] | EC50 [3] | EC50 [4] | EC50 [5] | EC50 [6] | CC50 at 96 h [7] | EC50 [8] | Ratio EC50 [9] | half-life [10] | CC50 [11] | EC50 [12] | half-life [13] | CC50 at 72 h [14] | EC50 [15] | EC50 [16] | EC50 [17]
N#Cc1ccc(-c2nc3cc(Br)cnc3[nH]2)cc1 | > 100 µM | > 100 µM | > 73 µM | 2 µM | > 100 µM | > 73 µM | 53 µM | > 73 µM | 10 | 2 h | 73 µM | 15 µM | > 4 h | > 100 µM | > 73 µM | > 100 µM | –
N#Cc1ccc(/C=N/c2cc3c(=O)cc[nH]c3c(Cl)c2N)cc1 | 28 µM | > 100 µM | > 100 µM | > 100 µM | > 100 µM | > 100 µM | > 100 µM | > 100 µM | – | – | > 100 µM | > 100 µM | – | > 100 µM | > 100 µM | > 87 µM | > 100 µM
